Assay results reported in ChEMBL document CHEMBL1130049, “Synthesis and oral efficacy of a 4-(butylethylamino)pyrrolo[2,3-d]pyrimidine: a centrally active corticotropin-releasing factor1 receptor antagonist” (J Med Chem, 1997).

Key:
Rattus norvegicus [1] = species: Rattus norvegicus; assay: Half life in rat; assay type: ADME, organism-based; conditions: in vivo
How it was run: (§1)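 Male Sprague-Dawley rats (300–350 g) had jugular cannulae placed under pentobarbital the day before dosing. Groups of n = 4 got 5 mg/kg iv bolus (DMSO/emulphor/saline 5:5:90) or 10 mg/kg po (DMSO/emulphor/water 5:5:90). Serial plasma was taken to 24 h (iv) or 8 h (po) and assayed by HPLC-UV at 300 nm. AUC was by linear trapezoid, CL = dose/AUC, Vdss = CL×MRT, and F from dose-normalised po/iv AUC.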

[2] = biological target: T1, Corticotropin-releasing factor receptor 1 (Rattus norvegicus, UniProt P35353); assay: Inhibition of binding of 70 pM [125I]-Try0-o-Corticotropin-releasing Factor (CFR) to Corticotropin releasing hormone receptor 1 in Rat brain membrane; assay type: cell membranes
T1 sequence (P35353 whole entry): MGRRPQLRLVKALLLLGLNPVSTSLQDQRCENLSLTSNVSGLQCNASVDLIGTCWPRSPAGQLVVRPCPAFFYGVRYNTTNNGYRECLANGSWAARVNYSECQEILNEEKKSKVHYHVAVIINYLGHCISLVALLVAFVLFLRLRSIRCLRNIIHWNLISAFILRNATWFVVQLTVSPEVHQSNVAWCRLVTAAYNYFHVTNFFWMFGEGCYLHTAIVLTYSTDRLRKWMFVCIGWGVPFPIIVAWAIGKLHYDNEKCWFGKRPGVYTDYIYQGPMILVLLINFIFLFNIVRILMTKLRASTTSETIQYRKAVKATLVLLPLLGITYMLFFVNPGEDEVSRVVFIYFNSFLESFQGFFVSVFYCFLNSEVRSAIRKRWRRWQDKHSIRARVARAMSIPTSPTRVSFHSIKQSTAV

[3] = Oral bioavailability in rat; assay type: ADME, organism-based; conditions: in vivo, read-out: Bioavailabiility; how it was run: as §1
Rattus norvegicus [4] = species: Rattus norvegicus; assay: Volume of distribution in steady state in rat; assay type: ADME, organism-based; conditions: in vivo; how it was run: as §1
[5] = Plasma clearance in rat; assay type: ADME, organism-based; how it was run: as §1
[6] = biological target: Corticotropin-releasing factor receptor 2 (Rattus norvegicus, UniProt P47866); assay: Inhibition of binding of [125I]-Tyr0-sauvagine to Corticotropin releasing hormone receptor 2 (CRF2)
Chain of Corticotropin-releasing factor receptor 2 (P47866 whole entry): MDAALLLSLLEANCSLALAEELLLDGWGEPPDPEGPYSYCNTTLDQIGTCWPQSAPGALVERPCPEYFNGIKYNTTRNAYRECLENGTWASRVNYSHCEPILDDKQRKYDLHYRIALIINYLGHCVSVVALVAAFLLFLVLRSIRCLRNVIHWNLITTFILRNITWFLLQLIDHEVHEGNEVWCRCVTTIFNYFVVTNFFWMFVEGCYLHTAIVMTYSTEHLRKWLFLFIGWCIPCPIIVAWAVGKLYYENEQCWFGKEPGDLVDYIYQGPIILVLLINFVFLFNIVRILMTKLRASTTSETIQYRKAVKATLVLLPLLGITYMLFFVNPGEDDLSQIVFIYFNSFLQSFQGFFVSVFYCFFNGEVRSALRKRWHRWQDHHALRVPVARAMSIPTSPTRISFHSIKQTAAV

[7] = Maximal plasma concentration in rat; assay type: ADME, organism-based; how it was run: as §1

T1/2 (Rattus norvegicus [1]): 1.5 h
IC50 [2]: 5.5 nM
bioavailability [3]: 37%
Vdss (Rattus norvegicus [4]): 6.7 L/kg
clearance [5]: 82 mL/min/kg
Ki [6]: > 10000 nM
Cmax [7]: 367 ng/mL
SMILES: CCCCN(CC)c1nc(C)nc2c1c(C)cn2-c1c(C)cc(C)cc1C [CP-154526]
